# Bioassay records: PubChem BioAssay, SRMLSC
# Yeast life ext – yeast lifespan extension | S. cerevisiae growth with nicotinamide, OD615; deaD strain in restrictive glucose medium | 0.68% of 130,000 active | inhibition of the nicotinamide effect, % at 10 µM;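 active = inhibition above a set limit, placed 3 SD over the median of all compounds, cut at about 26% in these data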;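 note: 0% = nicotinamide-treated wells and 100% = cells grown without nicotinamide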
#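 Test system: DeaD-strain S. cerevisiae / Buffer or medium: restrictive glucose medium / Also added: nicotinamide 1.5 mM / Doses: one concentration, 10 µM, DMSO 0.25% / Schedule: 48 h at 30 °C / Signal: OD615 measurement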
# RAM inhibit – inhibitors of the yeast RAM network. 1.8% of 190,000 active. AID 868. inhibition, % at 50 µM. S. cerevisiae dse1pr::URA3 reporter, 5-FOA growth OD615, 2 d; analog-sensitive cbk1-as2 kinase mutant strain;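 active = inhibition above a set limit, 3 SD over mean compound inhibition, cut at about 8.4% in these data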;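 note: 0% = DMSO-only wells with no growth and 100% = 10 µM 1-NA-PP1 full growth; inhibition rescues growth on 5-FOA so higher OD means more RAM inhibition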
# Yeast growth inh – reduces growth of yeast BB579 in restrictive medium. S. cerevisiae BB579 growth, OD615, 48 h. inhibition, % at 10 µM. 0.51% of 140,000 active;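 active = inhibition above a set limit, 3 SD over the mean compound inhibition, cut at about 44% in these data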
#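 Test system: S. cerevisiae DeaD strain BB579 yeast; Medium: restrictive CSMM-D medium; Compound: one dose, 10 µM compound with 0.25% DMSO; Incubation: 4 h cell preincubation, 48 h compound exposure, 30 °C humidified; Signal: OD at 615 nm; Benchmarks: amphotericin B at 10 µg/mL as positive control.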
# RAM efflux-def – RAM network inhibition, efflux-deficient strain; shares compounds with RAM inhibit; S. cerevisiae efflux-deficient reporter strain, 5-FOA growth OD615, 2 days; max inhibition, %; 1,200 tested, under 10 active; AID 1305; call rule not given here;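 note: plate controls were vehicle for no effect and reference inhibitor for full effect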
# * marks the source's active call; other numbers are inactive results; / = no result given. Rows were chosen to be rich in hits. Some 2.6% of all compounds tested hit in one or more screens of this group.
SMILES,Yeast life ext,RAM inhibit,Yeast growth inh,RAM efflux-def
Cc1ccc(C(=O)c2cc3ccccc3o2)cc1C,-12.8,15.4*,-20.9,2.6
Cc1ccc(S(=O)(=O)n2cnc3cc([N+](=O)[O-])ccc32)cc1C,-18.8,1.2,-26.1,/
c1ccc(SCCc2ccncc2)cc1,10.8,2.2,-39.6,/
C=CCC1c2cccc(C(=O)O)c2C(=O)N1c1cccc(OC)c1 (stereo not drawn),/,0.1,/,/
O=C(c1cccc(S(=O)(=O)Nc2ccccc2F)c1)N1CCN(c2ccccc2F)CC1,/,1.1,/,/
CN(C)C(=O)c1cc(C(=O)c2ccc(C(F)(F)F)cc2F)c[nH]1,/,0.0,/,/
COc1ccc(CNC(=O)c2csc(Cc3ccccc3)n2)cc1,14.3,0.7,-33.0,/
CCOC(=O)C1(CCOc2ccccc2)CCN(C(=O)c2ccc(-n3cccn3)cc2)CC1,/,18.7*,/,1.2
O=C(/C(=N/N=C/c1ccc(O)c(O)c1O)c1ccccc1)c1ccccc1,-10.6,17.0*,95.1*,1.4
CCOc1cc(NC(=O)C2CCCCC2)c(OCC)cc1NC(=O)c1ccccn1,/,1.8,/,/
N#Cc1c(N)c(C(=O)c2ccccc2)n2c1CCCC2,-13.3,-0.1,-13.8,/
CCOC(=O)C1(CCOc2ccccc2)CCN(Cc2ccc3nonc3c2)CC1,/,1.0,/,/
CCCC(=O)NCCCc1nc2ccccc2n1C,-2.5,0.7,1.3,/
O=c1nc(SCc2cccc(C(F)(F)F)c2)nc2ccccn12,/,0.8,/,/
COc1ccc(Sc2nc(-c3ccccc3)ncc2C(=O)O)cc1,/,3.5,/,/
Cc1oc2ccc(OC(=O)COc3c(F)c(F)c(F)c(F)c3F)cc2c1C(=O)OC(C)C,4.1,13.3*,-26.2,2.1
O=c1c2ccccc2c(-c2ccccc2)nn1Cc1ccc(Cl)cc1,-17.0,14.2*,-34.2,1.7
COC(=O)C(C(=O)OC)C(C[N+](=O)[O-])c1ccc(O)c(OC)c1 (stereo not drawn),-3.0,2.0,-5.0,/
CCOC(=O)c1cc(C#N)c(Oc2cccc(C(F)(F)F)c2)nc1-c1ccccc1,3.2,12.7*,-15.6,1.9
Cc1ccc2c(c1)-c1ncc(C(=O)c3cc(Br)ccc3O)cc1CO2,/,8.4,/,/
O=C(CNS(=O)(=O)c1c(Cl)cccc1Cl)OCc1csc(-c2ccccc2)n1,-2.0,12.7*,-27.6,0.6
N=C1C(c2ccccc2)=C(O)CN1c1cccc(O)c1,/,2.7,/,/
CCN(CC)S(=O)(=O)c1cccc(-c2nnc(SCCOc3ccccc3C)o2)c1,-6.0,11.8*,-54.3,1.5
NC(=O)c1cccc(S(=O)(=O)N2CCCCC2)c1,-3.6,-1.1,-8.1,/
Cc1ccc(Cn2nnnc2CN2CCC(NC(=O)C(C)(C)C)CC2)cc1,/,-0.1,/,/
SMILES,Yeast life ext,RAM inhibit,Yeast growth inh,RAM efflux-def
N/C(Cc1ccc(Cl)cc1Cl)=N\OC(=O)Cc1cccs1,0.0,3.5,-56.6,/
CN(C)/C=C/c1onc(-c2c(Cl)cccc2Cl)c1C#N,/,4.0,/,/
COc1cc(C(=O)NC(C(=O)Nc2cccc(C(C)=O)c2)C(C)C)cc(OC)c1OC (stereo not drawn),/,2.0,/,/
COc1ccc(/C=C(\C#N)C(=O)NCCc2ccccc2)cc1OCc1ccccc1,1.6,18.1*,-9.0,1.9
CCOC(=O)c1sc(NC(=O)/C=C/c2cnn(CC)c2C)c(C(=O)OCC)c1C,-0.1,11.8*,-17.6,2.8
Cc1ccc(OCCN2C(=O)C(=O)c3cccc(C)c32)cc1,/,1.8,/,/
COc1cccc(C(=O)Oc2ccccc2/C=C\C(=O)c2cc3ccccc3o2)c1,3.5,16.4*,-34.1,7.8
COCCOC(=O)c1c(C)oc2ccc(OC(=O)COc3c(F)c(F)c(F)c(F)c3F)cc12,-5.9,16.0*,9.8,1.8
O=c1ccc(Cl)cn1Cc1ccccc1F,/,0.0,23.5,/
CCCCCc1c2c(cc(O)c1C(=O)O)OC(=O)c1c(cc(OC)cc1C(=O)CCCC)O2,/,13.3*,/,3.1
Cc1ccc(C2CCN(C(=S)Nc3cccc(C)c3)C2)cc1 (stereo not drawn),/,6.4,/,/
C=CCN(CC=C)S(=O)(=O)c1ccc(NC(=O)COc2ccccc2OC)cc1,/,15.0*,-48.9,2.3
Cc1ccc(CN2CCN(Cc3cccn3-c3nccs3)CC2CCO)cc1 (stereo not drawn),/,-0.2,/,/
CCN(c1ccccc1)S(=O)(=O)c1ccc(Cl)c(C(=O)NCCc2ccc(OC)cc2)c1,2.1,12.3*,-14.6,2.6
Cc1ccc(S(=O)(=O)Cn2nnnc2C(C(C)C)N2CCN(Cc3ccco3)CC2)cc1 (stereo not drawn),19.6,1.9,-50.2,/
COC(=O)c1nn(-c2ccccc2)c(Cl)c1/C=N/OCc1ccc(Cl)cc1Cl,-1.9,16.8*,12.9,4.1
COc1ccc(-c2nc(-c3ccc(O)cc3O)cs2)cc1OC,/,12.1*,/,3.6
COc1ccc(/C=C/C(=O)OCc2csc(-c3ccccc3)n2)cc1OC,-0.2,15.8*,-49.5,1.6
Cc1ccc(/C=C/c2ccc(=O)n(Cc3ccc(F)cc3)n2)cc1,/,6.1,/,/
O=C(COC(=O)COc1ccccc1)Nc1ccc(S(=O)(=O)N2CCOCC2)cc1,/,2.5,/,/
CCOc1cc(NC(=O)c2ccccn2)c(OCC)cc1NC(=O)c1ccc(C)cc1,/,12.0*,/,1.9
Cc1ncn(-c2ccc(C(=O)Oc3ccccc3)cn2)n1,/,0.7,/,/
CCOc1cc(N2CCOCC2)c(OCC)cc1NC(=O)c1ccc(C)cc1,/,2.6,/,/
CCc1ccc(OCC(=O)N2c3ccccc3CCc3ccccc32)cc1,8.0,17.6*,-44.0,6.0
COC(=O)c1nn(-c2ccccc2)c(Cl)c1/C=N/O,/,1.0,/,/
SMILES,Yeast life ext,RAM inhibit,Yeast growth inh,RAM efflux-def
COC(=O)c1cc2c(ccn2-c2ccc(F)cc2)n1Cc1cccc(OC)c1,5.0,12.6*,-27.4,7.5
Cc1cccc(NC(=O)NCCc2ccc(Cl)cc2)c1,/,0.4,/,/
COc1ccc(CCNC(=O)c2ccc(Cl)c(S(=O)(=O)N(C)c3ccccc3)c2)cc1,4.6,17.0*,-30.8,2.9
COC(=O)c1sc2nc(-c3ccco3)ccc2c1N,-24.0,1.0,4.8,/
COC(=O)c1c(-c2ccccc2)csc1NC(=O)c1ccco1,-7.9,2.7,0.6,/
O=C(Oc1ccc(Cl)c2cccnc12)c1cccc([N+](=O)[O-])c1,-0.8,0.9,-2.1,/
Cc1cc(-c2nn(-c3ccccc3F)cc2CN(C)CC(O)CO)c(C)s1 (stereo not drawn),/,0.5,/,/
CC1(C)CC(C(CCN(Cc2ccccc2)C(=O)c2ccco2)c2ccc(F)cc2)CCO1 (stereo not drawn),11.5,11.9*,-47.8,3.2
COc1cc(/C=N/N=C(N)N)ccc1OCc1ccc(Cl)cc1,/,-1.4,/,/
Cc1ccc(C)c(NC(=O)CCC(=O)OC(C(=O)c2ccccc2)c2ccccc2)c1 (stereo not drawn),17.8,0.6,-13.9,/
CC(C)CN(C(=O)c1cc2ccccc2o1)c1c(N)n(CC(C)C)c(=O)[nH]c1=O,-0.4,2.7,-13.7,/
O=C1NCCCC1C(=O)N/N=C/c1ccccc1 (stereo not drawn),1.4,0.9,-0.9,/
